{"source": "ChEMBL document CHEMBL1143822", "about": "“Three-dimensional quantitative structure-activity relationship analysis of human CYP51 inhibitors” (Drug Metab Dispos, 2007)"}
{"molecular_target": "T1, Lanosterol 14-alpha demethylase (Homo sapiens, UniProt Q16850)", "T1 sequence (Q16850 whole entry)": "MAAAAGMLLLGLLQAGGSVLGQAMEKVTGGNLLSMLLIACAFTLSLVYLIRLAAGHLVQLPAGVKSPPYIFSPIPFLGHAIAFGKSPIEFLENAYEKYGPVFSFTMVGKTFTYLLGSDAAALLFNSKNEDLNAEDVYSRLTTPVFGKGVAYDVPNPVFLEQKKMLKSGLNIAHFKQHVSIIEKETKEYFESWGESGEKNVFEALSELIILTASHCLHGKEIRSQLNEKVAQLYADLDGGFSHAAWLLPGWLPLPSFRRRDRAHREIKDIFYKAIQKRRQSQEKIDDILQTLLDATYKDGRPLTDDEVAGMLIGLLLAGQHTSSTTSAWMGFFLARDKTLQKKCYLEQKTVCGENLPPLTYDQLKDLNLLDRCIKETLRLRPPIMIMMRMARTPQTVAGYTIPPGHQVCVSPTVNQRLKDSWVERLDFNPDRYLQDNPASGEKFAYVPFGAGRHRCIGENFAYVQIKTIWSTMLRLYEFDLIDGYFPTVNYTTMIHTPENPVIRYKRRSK", "test": "Binding affinity to human CYP51", "units": {"Kd": "µM"}}
{"molecule": "CC(=O)N1CCN(c2ccc(OC[C@H]3CO[C@](Cn4ccnc4)(c4ccc(Cl)cc4Cl)O3)cc2)CC1", "note": "[KETOCONAZOLE]", "Kd": 8}
{"molecular_target": "T1, Lanosterol 14-alpha demethylase", "test": "Inhibition of human CYP51 expressed in Topp 3 cells by lanosterol demethylase assay", "assay_type": "cell-based", "how_it_was_run": "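0.5 ml phosphate buffer pH 7.4 with KCN, NADPH regenerating system, 60 min at 37 °C. Triene product extracted and quantified by chromatography (ergosterol internal standard). IC50 read from plot of % activity remaining vs concentration.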", "units": {"IC50": "µM"}}
{"molecule": "O=C(N[C@@H](Cc1c[nH]cn1)C(=O)N1CCC(O)CC1)c1cc2cc(Cl)ccc2[nH]1", "IC50": 1.3}
{"molecule": "O=C(N[C@@H](Cc1ccc(O)cc1)C(=O)N1CCC(O)CC1)c1cc2cc(Cl)ccc2[nH]1", "IC50": 2.5}
{"molecule": "O=C(N[C@@H](Cc1ccccc1F)C(=O)N1CCC(O)CC1)c1cc2cc(Cl)ccc2[nH]1", "IC50": 0.8}
{"molecule": "O=C(N[C@@H](Cc1cccnc1)C(=O)N1CCC(O)CC1)c1cc2cc(Cl)ccc2[nH]1", "IC50": 26}
{"molecule": "O=C(NC(Cc1ccccc1)C(=O)O)c1cc2cc(Cl)ccc2[nH]1", "note": "(stereo not given)", "IC50": "> 200"}
{"molecule": "O=C(N[C@@H](Cc1ccccc1)C(=O)N1CCC(O)CC1)c1cc2c([nH]1)CCCC2", "IC50": "> 200"}
{"molecule": "COc1ccc(C[C@H](NC(=O)c2cc3cc(Cl)ccc3[nH]2)C(=O)N2CCC(O)CC2)cc1", "IC50": 4.5}
{"molecule": "O=C(N[C@@H](Cc1ccccc1)C(=O)N1CCC(O)CC1)c1cc2cc(Cl)ccc2[nH]1", "IC50": 3.1}
{"molecule": "O=C(N[C@@H](Cc1ccccc1)C(=O)N1CCC(O)CC1)c1cc2ccccc2[nH]1", "IC50": 0.91}
{"molecule": "O=C(NC(Cc1ccccc1)C(=O)N1CCC(O)CC1)c1ccc[nH]1", "note": "(stereo not given)", "IC50": "> 200"}
{"molecule": "O=C(N[C@H](Cc1ccccc1)C(=O)N1CCC(O)CC1)c1cc2cc(Cl)ccc2[nH]1", "IC50": 100}
{"molecule": "O=C(N[C@@H](Cc1ccc(Cl)cc1)C(=O)N1CCC(O)CC1)c1cc2cc(Cl)ccc2[nH]1", "IC50": 9.7}
{"molecule": "O=C(N[C@@H](Cc1ccccc1)C(=O)N1CCC(O)CC1)c1cc2cc(F)ccc2[nH]1", "IC50": 75}
{"molecule": "O=C(NC1(C(=O)N2CCC(O)CC2)CCCC1)c1cc2cc(Cl)ccc2[nH]1", "IC50": 100}
{"molecule": "O=C(N[C@@H](Cc1ccc(F)cc1)C(=O)N1CCC(O)CC1)c1cc2cc(Cl)ccc2[nH]1", "IC50": 4}
{"molecule": "O=C(N[C@@H](Cc1ccccc1Cl)C(=O)N1CCC(O)CC1)c1cc2cc(Cl)ccc2[nH]1", "note": "[ANALOGUE A]", "IC50": 0.3}
{"molecule": "CCCCC/C=C\\C/C=C\\C/C=C\\C/C=C\\CCCC(=O)NCCO", "note": "[ANANDAMIDE]", "IC50": "> 200"}
{"molecule": "CCCCC/C=C\\C/C=C\\C/C=C\\C/C=C\\CCCC(=O)O", "note": "[ARACHIDONIC ACID]", "IC50": "> 200"}
{"molecule": "Clc1ccc(C2(Cn3cncn3)OCCO2)c(Cl)c1", "note": "[AZACONAZOLE]", "IC50": "> 10"}
{"molecule": "c1ccc2[nH]cnc2c1", "note": "[BENZIMIDAZOLE]", "IC50": "> 200"}
{"molecule": "c1ccc(-c2ccc(C(c3ccccc3)n3ccnc3)cc2)cc1", "note": "(stereo not given) [BIFONAZOLE]", "IC50": 0.342}
{"molecule": "CCCNC(=O)NS(=O)(=O)c1ccc(Cl)cc1", "note": "[CHLORPROPAMIDE]", "IC50": "> 200"}
{"molecule": "CC(C)CCC[C@@H](C)[C@H]1CC[C@H]2[C@@H]3CC=C4C[C@@H](O)CC[C@]4(C)[C@H]3CC[C@]12C", "note": "[CHOLESTEROL]", "IC50": "> 200"}
{"molecule": "Clc1ccccc1C(c1ccccc1)(c1ccccc1)n1ccnc1", "note": "[CLOTRIMAZOLE]", "IC50": 0.13}
{"molecule": "Clc1ccc(COC(Cn2ccnc2)c2ccc(Cl)cc2Cl)cc1", "note": "(stereo not given) [ECONAZOLE]", "IC50": 0.05}
{"molecule": "CC[C@H]1OC(=O)[C@H](C)[C@@H](O[C@H]2C[C@@](C)(OC)[C@@H](O)[C@H](C)O2)[C@H](C)[C@@H](O[C@@H]2O[C@H](C)C[C@H](N(C)C)[C@H]2O)[C@](C)(O)C[C@@H](C)C(=O)[C@H](C)[C@@H](O)[C@]1(C)O", "note": "[ERYTHROMYCIN]", "IC50": "> 200"}
{"molecule": "COC1=CC(=O)C[C@@H](C)[C@]12Oc1c(Cl)c(OC)cc(OC)c1C2=O", "note": "[GRISEOFULVIN]", "IC50": 50}
{"molecule": "CCC(C)n1ncn(-c2ccc(N3CCN(c4ccc(OCC5COC(Cn6cncn6)(c6ccc(Cl)cc6Cl)O5)cc4)CC3)cc2)c1=O", "note": "(stereo not given) [ITRACONAZOLE]", "IC50": 3.6}
{"molecule": "CC(=O)N1CCN(c2ccc(OC[C@H]3CO[C@](Cn4ccnc4)(c4ccc(Cl)cc4Cl)O3)cc2)CC1", "note": "[KETOCONAZOLE]", "IC50": 0.19}
{"molecule": "CC[C@H](C)C(=O)O[C@H]1C[C@@H](C)C=C2C=C[C@H](C)[C@H](CC[C@@H]3C[C@@H](O)CC(=O)O3)[C@H]21", "note": "[LOVASTATIN]", "IC50": "> 200"}
{"molecule": "Cn1cc[nH]c1=S", "note": "[METHIMAZOLE]", "IC50": "> 200"}
{"molecule": "Cc1ncc([N+](=O)[O-])n1CCO", "note": "[METRONIDAZOLE]", "IC50": "> 200"}
{"molecule": "Clc1ccc(COC(Cn2ccnc2)c2ccc(Cl)cc2Cl)c(Cl)c1", "note": "(stereo not given) [MICONAZOLE]", "IC50": 0.2}
{"molecule": "CC(=O)[C@H]1CC[C@H]2[C@@H]3CC=C4C[C@@H](O)CC[C@]4(C)[C@H]3CC[C@]12C", "note": "[PREGNENOLONE]", "IC50": "> 200"}
{"molecule": "CC(=O)[C@H]1CC[C@H]2[C@@H]3CCC4=CC(=O)CC[C@]4(C)[C@H]3CC[C@]12C", "note": "[PROGESTERONE]", "IC50": "> 200"}
{"molecule": "CO[C@H]1/C=C/O[C@@]2(C)Oc3c(C)c(O)c4c(O)c(c(/C=N/N5CCN(C)CC5)c(O)c4c3C2=O)NC(=O)/C(C)=C\\C=C\\[C@H](C)[C@H](O)[C@@H](C)[C@@H](O)[C@@H](C)[C@H](OC(C)=O)[C@@H]1C", "note": "[RIFAMPIN]", "IC50": 30}
{"molecule": "Nc1ccc(S(=O)(=O)Nc2ccnn2-c2ccccc2)cc1", "note": "[SULFAPHENAZOLE]", "IC50": "> 200"}
{"molecule": "O=C1C(CC[S+]([O-])c2ccccc2)C(=O)N(c2ccccc2)N1c1ccccc1", "note": "(stereo not given) [SULFINPYRAZONE]", "IC50": "> 200"}
{"molecule": "CC(C)N1CCN(c2ccc(OC[C@H]3CO[C@](Cn4cncn4)(c4ccc(Cl)cc4Cl)O3)cc2)CC1", "note": "[TERCONAZOLE]", "IC50": 3}
{"molecule": "C[C@]12CC[C@H]3[C@@H](CCC4=CC(=O)CC[C@@]43C)[C@@H]1CC[C@@H]2O", "note": "[TESTOSTERONE]", "IC50": 50}
{"molecule": "CCCCNC(=O)NS(=O)(=O)c1ccc(C)cc1", "note": "[TOLBUTAMIDE]", "IC50": "> 200"}
{"molecule": "Cc1cccc(N(C)C(=S)Oc2ccc3ccccc3c2)c1", "note": "[TOLNAFTATE]", "IC50": 50}
{"molecule": "OC(c1ccccc1)(c1cncnc1)c1ccc(Cl)cc1Cl", "note": "(stereo not given) [TRIARIMOL]", "IC50": "> 10"}
{"substrate": "CC(C)=CCC[C@@H](C)[C@H]1CC[C@@]2(C)C3=C(CC[C@]12C)[C@@]1(C)CC[C@H](O)C(C)(C)[C@@H]1CC3", "test": "Binding affinity to human reconstituted CYP51", "units": {"Km": "µM"}}
{"molecule": "Lanosterol 14-alpha demethylase (Homo sapiens) (protein) MAAAAGMLLLGLLQAGGSVLGQAMEKVTGGNLLSMLLIACAFTLSLVYLIRLAAGHLVQLPAGVKSPPYIFSPIPFLGHAIAFGKSPIEFLENAYEKYGPVFSFTMVGKTFTYLLGSDAAALLFNSKNEDLNAEDVYSRLTTPVFGKGVAYDVPNPVFLEQKKMLKSGLNIAHFKQHVSIIEKETKEYFESWGESGEKNVFEALSELIILTASHCLHGKEIRSQLNEKVAQLYADLDGGFSHAAWLLPGWLPLPSFRRRDRAHREIKDIFYKAIQKRRQSQEKIDDILQTLLDATYKDGRPLTDDEVAGMLIGLLLAGQHTSSTTSAWMGFFLARDKTLQKKCYLEQKTVCGENLPPLTYDQLKDLNLLDRCIKETLRLRPPIMIMMRMARTPQTVAGYTIPPGHQVCVSPTVNQRLKDSWVERLDFNPDRYLQDNPASGEKFAYVPFGAGRHRCIGENFAYVQIKTIWSTMLRLYEFDLIDGYFPTVNYTTMIHTPENPVIRYKRRSK", "Km": 30}
